Data as given in ChEMBL document CHEMBL4052710 (Bioorg Med Chem Lett, 2017).

What was measured:
[1] = target: CDK4/Cyclin D3 (Homo sapiens) (UniProt P11802+P30281); assay: Inhibition of human CDK4/CyclinD3 at 1 uM by enzymatic radiometric assay; type: protein-complex assay
Summary of the method: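 Kinase panel run through the Eurofins KinaseProfiler, with compound at a fixed 1 µM. Values are means of two independent experiments.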

[2] = target: Vascular endothelial growth factor receptor 2 (Homo sapiens, UniProt P35968); assay: Inhibition of human VEGFR2 at 1 uM by enzymatic radiometric assay
T47D [3] = assay: Growth inhibition of human T47D cells incubated for 72 hrs at 10 uM by CCK8 assay; type: functional; details: read-out: GI
Summary of the method: (§1)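 CCK8 viability assay on a panel of human cancer cell lines, with an initial screen at fixed concentrations of 1 µM and 10 µM.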

A549 [4] = assay: Growth inhibition of human A549 cells incubated for 72 hrs at 1 uM by CCK8 assay; type: functional; details: A549, 72 h, read-out: GI; summary of the method: as §1
A549 [5] = assay: Growth inhibition of human A549 cells incubated for 72 hrs at 10 uM by CCK8 assay; type: functional; details: A549, 72 h, read-out: GI; summary of the method: as §1
T47D [6] = assay: Growth inhibition of human T47D cells incubated for 72 hrs at 1 uM by CCK8 assay; type: functional; details: read-out: GI; summary of the method: as §1
NCI-H1299 [7] = assay: Growth inhibition of human H1299 cells incubated for 72 hrs at 10 uM by CCK8 assay; type: functional; details: NCI-H1299, 72 h, read-out: GI; summary of the method: as §1
OVCAR-5 [8] = assay: Growth inhibition of human OVCAR5 cells incubated for 72 hrs at 1 uM by CCK8 assay; type: functional; details: OVCAR-5, 72 h, read-out: GI; summary of the method: as §1
SiHa [9] = assay: Growth inhibition of human SiHa cells incubated for 72 hrs at 1 uM by CCK8 assay; type: functional; details: read-out: GI; summary of the method: as §1
HeLa [10] = assay: Growth inhibition of human HeLa cells incubated for 72 hrs at 1 uM by CCK8 assay; type: functional; details: read-out: GI; summary of the method: as §1
SiHa [11] = assay: Growth inhibition of human SiHa cells incubated for 72 hrs at 10 uM by CCK8 assay; type: functional; details: read-out: GI; summary of the method: as §1
HeLa [12] = assay: Growth inhibition of human HeLa cells incubated for 72 hrs at 10 uM by CCK8 assay; type: functional; details: read-out: GI; summary of the method: as §1
NCI-H460 [13] = assay: Growth inhibition of human H460 cells incubated for 72 hrs at 1 uM by CCK8 assay; type: functional; details: NCI-H460, 72 h, read-out: GI; summary of the method: as §1
NCI-H1299 [14] = assay: Growth inhibition of human H1299 cells incubated for 72 hrs at 1 uM by CCK8 assay; type: functional; details: NCI-H1299, 72 h, read-out: GI; summary of the method: as §1
NCI-H460 [15] = assay: Growth inhibition of human H460 cells incubated for 72 hrs at 10 uM by CCK8 assay; type: functional; details: NCI-H460, 72 h, read-out: GI; summary of the method: as §1
OVCAR-5 [16] = assay: Growth inhibition of human OVCAR5 cells incubated for 72 hrs at 10 uM by CCK8 assay; type: functional; details: OVCAR-5, 72 h, read-out: GI; summary of the method: as §1

Chain of Vascular endothelial growth factor receptor 2 (P35968 whole entry): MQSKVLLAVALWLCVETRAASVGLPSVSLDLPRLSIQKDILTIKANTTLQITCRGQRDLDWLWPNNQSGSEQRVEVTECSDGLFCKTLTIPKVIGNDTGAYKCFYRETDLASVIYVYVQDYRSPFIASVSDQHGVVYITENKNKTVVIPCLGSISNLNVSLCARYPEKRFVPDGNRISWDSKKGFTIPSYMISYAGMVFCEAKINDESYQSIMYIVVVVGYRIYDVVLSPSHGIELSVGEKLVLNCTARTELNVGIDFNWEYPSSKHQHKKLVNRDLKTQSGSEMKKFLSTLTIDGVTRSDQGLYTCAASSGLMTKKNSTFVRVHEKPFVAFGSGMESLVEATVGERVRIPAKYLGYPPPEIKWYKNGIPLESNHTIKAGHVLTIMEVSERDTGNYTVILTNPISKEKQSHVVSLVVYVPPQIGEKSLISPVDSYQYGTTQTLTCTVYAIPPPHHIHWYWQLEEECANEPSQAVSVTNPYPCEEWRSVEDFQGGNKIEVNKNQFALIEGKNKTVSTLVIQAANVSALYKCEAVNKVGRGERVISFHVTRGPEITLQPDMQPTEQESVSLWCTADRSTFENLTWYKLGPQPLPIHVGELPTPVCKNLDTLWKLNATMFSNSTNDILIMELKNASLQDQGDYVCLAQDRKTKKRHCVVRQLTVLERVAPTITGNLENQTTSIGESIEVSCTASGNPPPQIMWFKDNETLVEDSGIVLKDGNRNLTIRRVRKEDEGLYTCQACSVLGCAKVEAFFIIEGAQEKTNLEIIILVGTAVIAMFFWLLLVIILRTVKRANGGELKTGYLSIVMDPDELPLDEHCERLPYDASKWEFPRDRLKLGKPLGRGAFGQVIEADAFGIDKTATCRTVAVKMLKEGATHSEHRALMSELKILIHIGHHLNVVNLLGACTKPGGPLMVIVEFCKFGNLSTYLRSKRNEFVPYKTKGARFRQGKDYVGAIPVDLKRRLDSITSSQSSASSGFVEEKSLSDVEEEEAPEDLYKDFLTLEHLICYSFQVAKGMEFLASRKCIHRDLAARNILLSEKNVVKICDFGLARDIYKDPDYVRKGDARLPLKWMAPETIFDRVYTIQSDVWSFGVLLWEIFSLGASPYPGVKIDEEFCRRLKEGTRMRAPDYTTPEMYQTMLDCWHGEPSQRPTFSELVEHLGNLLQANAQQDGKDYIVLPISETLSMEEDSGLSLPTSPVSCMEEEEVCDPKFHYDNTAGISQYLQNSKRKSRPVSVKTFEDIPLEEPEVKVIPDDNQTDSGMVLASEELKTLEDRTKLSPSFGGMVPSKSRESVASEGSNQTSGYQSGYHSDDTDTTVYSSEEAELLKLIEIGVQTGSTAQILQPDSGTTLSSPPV

Row | Structure (SMILES) | inhibition [1] [%] | inhibition [2] [%] | inhibition of growth at 10 µM (T47D [3]) [%] | inhibition of growth at 1 µM (A549 [4]) [%] | inhibition of growth at 10 µM (A549 [5]) [%] | inhibition of growth at 1 µM (T47D [6]) [%] | inhibition of growth at 10 µM (NCI-H1299 [7]) [%] | inhibition of growth at 1 µM (OVCAR-5 [8]) [%] | inhibition of growth at 1 µM (SiHa [9]) [%] | inhibition of growth at 1 µM (HeLa [10]) [%] | inhibition of growth at 10 µM (SiHa [11]) [%] | inhibition of growth at 10 µM (HeLa [12]) [%] | inhibition of growth at 1 µM (NCI-H460 [13]) [%] | inhibition of growth at 1 µM (NCI-H1299 [14]) [%] | inhibition of growth at 10 µM (NCI-H460 [15]) [%] | inhibition of growth at 10 µM (OVCAR-5 [16]) [%]
1 | CN(C)C(=O)c1cc2cnc(Nc3ccc(NC(=O)C4(C(=O)Nc5ccc(C(F)(F)F)cc5)CC4)cc3)nc2n1C1CCCC1 | 32 | 1 | 94.9 | -25.3 | 87.9 | 29.6 |  |  |  |  |  |  |  |  |  | 
2 | CN(C)C(=O)c1cc2cnc(Nc3ccc(NC(=O)C4(C(=O)Nc5cccc(C(F)(F)F)c5)CC4)cc3)nc2n1C1CCCC1 | 26 | -10 | 92.7 | 15.7 | 89.2 | 9.7 |  |  |  |  |  |  |  |  |  | 
3 | COc1ccc(NC(=O)C2(C(=O)Nc3ccc(Nc4ncc5cc(C(=O)N(C)C)n(C6CCCC6)c5n4)cc3)CC2)cc1 | 77 | 19 | 96.1 | 74.4 | 78.5 | 76.4 |  |  |  |  |  |  |  |  |  | 
4 | CN(C)C(=O)c1cc2cnc(Nc3ccc(NC(=O)C4(C(=O)Nc5cccc(O)c5)CC4)cc3)nc2n1C1CCCC1 | 94 | 24 | 83.7 |  |  | 80.7 | 78.5 | 58.5 | -19.8 | 57 | 75.7 | 96.6 | 75.5 | 77.5 | 94.9 | 86
5 | CN(C)C(=O)c1cc2cnc(Nc3ccc(NC(=O)C4(C(=O)Nc5ccc(Cl)cc5)CC4)cc3)nc2n1C1CCCC1 | 65 | 5 | 95 | 24.7 | 100 | 22.8 | 88.6 | 8.1 | -0.8 |  |  |  | 21.3 | 52.2 | 95.7 | 85.3
6 | CN(C)C(=O)c1cc2cnc(Nc3ccc(NC(=O)C4(C(=O)Nc5ccc(C#N)cc5)CC4)cc3)nc2n1C1CCCC1 | 84 | 21 |  | 86.1 | 95 |  |  |  |  |  |  |  |  |  |  | 
7 | CN(C)C(=O)c1cc2cnc(Nc3ccc(NC(=O)C4(C(=O)Nc5ccccc5)CC4)cc3)nc2n1C1CCCC1 | 82 | 8 | 93.9 | 75 | 88.8 | 52.8 | 90.5 | 52.1 | 58 |  | 106 |  | 42.4 | 71.2 | 95.9 | 77.1
8 | CN(C)C(=O)c1cc2cnc(Nc3ccc(NC(=O)C4(C(=O)Nc5cccc(C#N)c5)CC4)cc3)nc2n1C1CCCC1 | 53 | 29 |  | 70.8 | 73.6 |  |  |  |  |  |  |  |  |  |  | 
9 | CN(C)C(=O)c1cc2cnc(Nc3ccc(NC(=O)C4(C(=O)Nc5ccc(F)cc5)CC4)cc3F)nc2n1C1CCCC1 | 87 | 33 | 67.9 |  |  | 6.3 | 82.6 | -0.9 | 6.6 | 6.2 | 44.4 | 49.5 | 11.9 | 52.3 | 53 | 33
10 | Cc1cccc(NC(=O)C2(C(=O)Nc3ccc(Nc4ncc5cc(C(=O)N(C)C)n(C6CCCC6)c5n4)cc3)CC2)c1 | 66 | 5 | 95.3 | 35.2 | 86.1 | 45.7 |  |  |  |  |  |  |  |  |  | 
11 | CN(C)C(=O)c1cc2cnc(Nc3ccc(NC(=O)C4(C(=O)Nc5ccc(F)cc5)CC4)cn3)nc2n1C1CCCC1 | 85 | -3 |  |  |  |  |  |  |  |  |  |  |  |  |  | 
12 | COC(=O)c1cccc(NC(=O)C2(C(=O)Nc3ccc(Nc4ncc5cc(C(=O)N(C)C)n(C6CCCC6)c5n4)cc3)CC2)c1 | 76 | -7 |  | 10.5 | 91 |  |  |  |  |  |  |  |  |  |  | 
13 | CN(C)C(=O)c1cc2cnc(Nc3ccc(NC(=O)C4(C(=O)Nc5cccc(F)c5)CC4)cc3)nc2n1C1CCCC1 | 61 | 7 | -0.4 | 33.2 | 91.8 | -3.2 | 87 | 26.3 | 29.7 |  | 107 |  | 45.1 | 64.2 | 98.8 | 85.6
14 | CN(C)C(=O)c1cc2cnc(Nc3ccc(NC(=O)C4(C(=O)Nc5ccc(Br)cc5)CC4)cc3)nc2n1C1CCCC1 | 48 | 26 | 94.3 | -6.6 | 90.3 | 21.1 | 76.9 | 13.7 | 23.2 |  | 98.8 |  | 31.5 | 27.6 | 96.4 | 87.8
15 | CN(C)C(=O)c1cc2cnc(Nc3ccc(NC(=O)C4(C(=O)Nc5ccccc5F)CC4)cc3)nc2n1C1CCCC1 | 75 | -2 | 97.8 | 79.1 | 88.6 | 85.2 | 89.6 | 58 | 63.4 |  | 103 |  | 28.2 | 70.2 | 93.1 | 82.6
16 | COc1cccc(NC(=O)C2(C(=O)Nc3ccc(Nc4ncc5cc(C(=O)N(C)C)n(C6CCCC6)c5n4)cc3)CC2)c1 | 66 | -2 | 93.5 | 77.2 | 96 | 56.3 |  |  |  |  |  |  |  |  |  | 
17 | CN(C)C(=O)c1cc2cnc(Nc3ccc(N4CCN(C(=O)C5(C(=O)Nc6ccc(F)cc6)CC5)CC4)cn3)nc2n1C1CCCC1 | 97 | -8 |  |  |  |  |  |  |  |  |  |  |  |  |  | 
18 | CN(C)C(=O)c1cc2cnc(Nc3ccc(N)cn3)nc2n1C1CCCC1 |  |  | 61.1 |  |  | 18.8 | 82.1 | 12.3 | -21.2 | 3.7 | 61.5 | 68.7 | -0.6 | 60.1 | 62 | 68
19 | Cc1ccc(NC(=O)C2(C(=O)Nc3ccc(Nc4ncc5cc(C(=O)N(C)C)n(C6CCCC6)c5n4)cc3)CC2)cc1 | 62 | 9 | 99.6 | 40.2 | 90.6 | 47.9 | 84.5 |  | 37 |  | 104 |  |  |  |  | 80.6
20 | COC(=O)c1ccc(NC(=O)C2(C(=O)Nc3ccc(Nc4ncc5cc(C(=O)N(C)C)n(C6CCCC6)c5n4)cc3)CC2)cc1 | 77 | 2 |  | 77.1 | 92 |  |  |  |  |  |  |  |  |  |  | 
21 | CN(C)C(=O)c1cc2cnc(Nc3ccc(NC(=O)C4(C(=O)Nc5cccc(Br)c5)CC4)cc3)nc2n1C1CCCC1 | 72 | 6 | 94.6 | 20.2 | 92.2 | 29.1 | 77.5 | 0.04 | 13.9 |  | 92.5 |  |  | 46.6 |  | 89.6
22 | CN(C)C(=O)c1cc2cnc(Nc3ccc(NC(=O)C4(C(=O)Nc5cccc(Cl)c5)CC4)cc3)nc2n1C1CCCC1 | 44 | 15 | 92.6 | 8.3 | 90.7 | 39.3 | 84.1 | 15.5 | 16.2 |  | 97.3 |  | 44 | 47.9 | 101 | 88.1
